Shown are actives, neighbours in structure and some others; about 1.2% of the full set was active somewhere.
Redox H2O2 prof: compounds producing H2O2 with reducing agent – biochemical, NIH compound library profiling, artefact control for MLSCN library redox annotation, primary screen | activation, % at 10 µM | DTT-dependent redox cycling H2O2, phenol red/HRP absorbance; 100% = 100 µM peroxide control, 0% = buffer | hit rate 0.03% among 200,000;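 active = activation of at least 50% relative to the plate's high and low controls in the primary single-dose screen; inactive = activation below 50%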;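 also: compound incubated with DTT at 0.8 mM final as the reducing agent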
HMGR II inh: E. faecalis class II HMG-CoA reductase inhibition; purified E. faecalis HMGR, NADPH absorbance 340 nm kinetic; inhibition, % at 10 µM; hit rate 0.41% among 190,000; AID 1066;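 active = inhibition above a set limit, the median over all tested compounds plus 3 SD, cut at about 9.5% in these data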;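 also: enzyme runs in reverse so mevalonate oxidation gives rising NADPH absorbance; 0% = complete reaction with DMSO and 100% = background rate lacking mevalonate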
PMI act satM6P: activators of human phosphomannose isomerase at near-saturating mannose 6-phosphate | coupled PMI enzyme assay, resazurin fluorescence, 20 min; active compounds read high; 1 = untreated enzyme, 0 = substrate-free blank | activation factor at 20 µM | hit rate 0.34% among 190,000;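 active = activation factor of 2 or more at 20 µM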
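Test system: Human PMI in coupled enzyme assay | Input: 15 ng/mL PMI | Medium: HEPES-buffered pH 7.4 with magnesium and detergent | Compound: One concentration, 20 µM, in 1% DMSO | Incubation: Enzyme reaction with compound 20 min at room temperature | Detection: Diaphorase-driven resazurin-to-resorufin fluorescence, excitation 544, emission 590 nm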
Diaph act CS: counter-screen for diaphorase-based assays: diaphorase activators and chemical reducers | Diaphorase/resazurin coupled assay, resorufin fluorescence, 16 min; active compounds read high; 1 = vehicle wells, 0 = NADH-free wells | activation factor at 20 µM | hit rate 0.005% among 190,000 | AID 1229;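 active = diaphorase activity raised at least twofold by the compound at 20 µM; inactive = activation factor below 2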
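Assay system: bacterial diaphorase enzyme (C. kluyveri) / Input: enzyme 0.07 U/mL final / Medium: 50 mM HEPES pH 7.4 with 4.542 mM MgCl2, 0.005% Tween 20 / Doses: single compound dose of 20 µM, 1% DMSO final / Incubation: 16 min enzyme reaction, ambient temperature / Signal: fluorescence, excitation 544 nm and emission 590 nm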
NCF1 inh: inhibitors of human p47phox binding; P14598; p47phox/p22phox peptide binding, fluorescence polarization, 2 h; inhibition, % at 24.7 µM; hit rate 0.53% among 220,000;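 active = inhibition above about 30%, limit read from the data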;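 also: 0% = p47phox with labelled peptide and 100% = labelled peptide alone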
Target sequence (P14598 whole entry, looked up): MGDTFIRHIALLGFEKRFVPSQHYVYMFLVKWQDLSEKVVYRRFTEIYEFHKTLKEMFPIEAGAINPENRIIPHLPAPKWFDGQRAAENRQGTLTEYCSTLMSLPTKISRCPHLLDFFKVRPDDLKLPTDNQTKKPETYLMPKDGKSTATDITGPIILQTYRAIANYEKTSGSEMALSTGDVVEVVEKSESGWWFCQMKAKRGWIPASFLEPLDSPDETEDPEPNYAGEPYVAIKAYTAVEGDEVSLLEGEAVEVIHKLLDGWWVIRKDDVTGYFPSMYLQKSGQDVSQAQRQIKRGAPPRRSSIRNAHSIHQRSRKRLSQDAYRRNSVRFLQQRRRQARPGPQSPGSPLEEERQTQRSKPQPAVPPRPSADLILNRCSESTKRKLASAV
PMI act: activators of human phosphomannose isomerase | purified human PMI, coupled resazurin fluorescence, 20 min; active compounds read high; 1 = vehicle control, 0 substrate-free wells | P34949 | hit rate 0.005% among 190,000 | activation factor at 20 µM | AID 1214;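 active = activation factor of 2 or more at 20 µM, relative to plate controls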
* = called active by the depositor.

`Cc1cccc(NC(=S)NCc2ccc3c(c2)OCO3)c1C` gave Redox H2O2 prof 0.1, HMGR II inh -3.1, PMI act satM6P 0.9, Diaph act CS 0.8, NCF1 inh -1.1 and PMI act 1.
CN1CCN(Cc2c(O)ccc3cc(Br)ccc23)CC1 was read as Redox H2O2 prof -0.4, HMGR II inh -5.2, PMI act satM6P 0.4, Diaph act CS 0.6, NCF1 inh 7.0 and PMI act 0.6.
For O=[N+]([O-])c1ccc(O)c(/C=N/Nc2ccccc2Cl)c1 the results were Redox H2O2 prof -1.4, HMGR II inh -4.9, PMI act satM6P 2.2*, Diaph act CS 0.9, NCF1 inh 5.8 and PMI act 1.7.
`CCCOP(=O)(OCCC)c1nc(-c2ccccc2)oc1NCc1ccccc1` gave Redox H2O2 prof 0.0, HMGR II inh 16.6*, PMI act satM6P 0.8, Diaph act CS 0.8, NCF1 inh -7.6 and PMI act 0.8.
For CCCSc1nc(=S)n(Cc2ccccc2)c(C)c1C(C)=O the results were Redox H2O2 prof 0.2, HMGR II inh -5.1, PMI act satM6P 1.1, Diaph act CS 1, NCF1 inh -7.9 and PMI act 1.1.
Screening CCOC(=O)c1cc(NC(=O)c2ccccc2)c(=O)oc1C(F)(F)F returned Redox H2O2 prof -2.3, HMGR II inh 4.3, PMI act satM6P 2.2*, Diaph act CS 0.9, NCF1 inh -4.8 and PMI act 1.8.
`CCN(C(=O)c1ccc(NC(C)=O)cc1)c1ccccc1` gave Redox H2O2 prof 0.9, HMGR II inh -8.9, PMI act satM6P 1.1, Diaph act CS 0.9, NCF1 inh 55.3* and PMI act 1.1.
`COc1ccc(N2C(=O)CCC(C(=O)NCc3cccnc3)C2c2ccc(OC)c(OC)c2)cc1` (stereo not given) gave Redox H2O2 prof 0.1, HMGR II inh -1.8, PMI act satM6P 1, Diaph act CS 1, NCF1 inh 199.6* and PMI act 1.
Screening C=CCNC(=O)C(=O)NCCOc1ccccc1Cl returned Redox H2O2 prof 0.0, HMGR II inh -4.0, PMI act satM6P 1.1, Diaph act CS 1, NCF1 inh -9.2 and PMI act 1.2.
CCN(CC)C(=O)C(=O)Nc1ccc(OC)c(Cl)c1 was read as Redox H2O2 prof -0.3, HMGR II inh -5.2, PMI act satM6P 1.1, Diaph act CS 1, NCF1 inh 4.1 and PMI act 1.
For CCn1nc(C)c(NC(=O)/C=C/c2ccc(OC)c(COc3ccc(Cl)cc3Br)c2)c1C the results were Redox H2O2 prof 1.3, HMGR II inh 0.3, PMI act satM6P 1, Diaph act CS 1.1, NCF1 inh 71.4* and PMI act 1.
CCn1c(C)nc2cc(C(=O)N/N=C/c3ccc(OC)c(O)c3)ccc21 was read as Redox H2O2 prof -0.3, HMGR II inh -4.9, PMI act satM6P 0.9, Diaph act CS 0.9, NCF1 inh 17.9 and PMI act 1.
Screening Cc1sc2nc(SCc3nc(-c4ccccc4)no3)n(-c3ccccc3)c(=O)c2c1C returned Redox H2O2 prof 3.0, HMGR II inh -1.1, PMI act satM6P 0.8, Diaph act CS 0.9, NCF1 inh -26.4 and PMI act 0.8.
For CCCCCCCCCCCCCCCC[n+]1ccc(/C=N/O)cc1 the results were Redox H2O2 prof 0.2, HMGR II inh -0.6, PMI act satM6P 1.2, Diaph act CS 2*, NCF1 inh 97.0* and PMI act 1.1.
Screening CN(C)/C=C(/C(=O)c1ccc(Cl)cc1)S(=O)(=O)c1ccc(Cl)cc1 returned Redox H2O2 prof -5.6, HMGR II inh 11.8*, PMI act satM6P 1.1, Diaph act CS 0.9, NCF1 inh -7.0 and PMI act 0.6.
`O=c1cc(-c2c(F)c(F)c(F)c(F)c2F)oc2c(F)c(F)c(F)c(F)c12` gave Redox H2O2 prof -2.2, HMGR II inh 2.1, PMI act satM6P 1, Diaph act CS 0.8, NCF1 inh -15.0 and PMI act 0.9.
COCCCn1c(C)c(C(C)=O)cc(NC(=O)c2ccccc2)c1=O was read as Redox H2O2 prof -1.9, HMGR II inh 10.6*, PMI act satM6P 1, Diaph act CS 1.1, NCF1 inh -5.8 and PMI act 1.2.
Screening CSc1ccc(/C=C(/NC(=O)c2ccc(C)cc2)C(=O)Nc2cccc(F)c2)cc1 returned Redox H2O2 prof 0.5, HMGR II inh -4.9, PMI act satM6P 0.9, Diaph act CS 0.9, NCF1 inh 67.3* and PMI act 0.8.
For CN(c1ncc(C(F)(F)F)cc1Cl)N1C(=O)c2cccc([N+](=O)[O-])c2C1=O the results were Redox H2O2 prof -1.3, HMGR II inh -1.5, PMI act satM6P 0.9, Diaph act CS 0.9, NCF1 inh -0.8 and PMI act 1.
Screening COc1ccccc1NC(=O)CN1CCN(CC(=O)Nc2ccc3c(c2)OCCO3)CC1 returned Redox H2O2 prof 2.5, HMGR II inh -1.6, PMI act satM6P 1.1, Diaph act CS 0.9, NCF1 inh -14.4 and PMI act 1.
Screening N#Cc1ccccc1NC(=O)CSc1ccc([N+](=O)[O-])cn1 returned Redox H2O2 prof -0.1, HMGR II inh 4.3, PMI act satM6P 2.6*, Diaph act CS 0.9, NCF1 inh -23.8 and PMI act 1.8.
C/C(=N\NC(N)=O)c1ccc(-n2ccnc2)cc1 was read as Redox H2O2 prof 0.3, HMGR II inh 9.4, PMI act satM6P 1.1, Diaph act CS 1, NCF1 inh -0.5 and PMI act 1.1.
Screening O=C(c1ccc(Cl)c(S(=O)(=O)N2CCCC2)c1)N1CCN(c2ncccn2)CC1 returned Redox H2O2 prof -0.5, HMGR II inh -1.2, PMI act satM6P 1, Diaph act CS 0.9, NCF1 inh -17.8 and PMI act 1.
O=C1NC(=S)S/C1=C\c1ccc(SCc2ccco2)o1 was read as Redox H2O2 prof -0.1, HMGR II inh 12.5*, PMI act satM6P 0.9, Diaph act CS 0.2, NCF1 inh -80.0 and PMI act 0.9.
COC(=O)c1cc(=O)n(-c2ccc(F)cc2)c(=Nc2ccc(F)cc2)s1 was read as Redox H2O2 prof 0.7, HMGR II inh 11.2*, PMI act satM6P 0.9, Diaph act CS 0.9, NCF1 inh 2.6 and PMI act 0.9.
`O=C(NNS(=O)(=O)c1ccccc1[N+](=O)[O-])c1ccc(O)cc1` gave Redox H2O2 prof 0.1, HMGR II inh 1.4, PMI act satM6P 1.1, Diaph act CS 1, NCF1 inh 41.8* and PMI act 1.1.
Screening COc1cccc2cc(C(=O)OCC(=O)NCc3ccc4c(c3)OCO4)c(=O)oc12 returned NCF1 inh -5.0.

Screens deposited in PubChem BioAssay by several laboratories.
